According to ChEMBL document CHEMBL1136766, “Design, synthesis, and biological evaluation of new inhibitors of the endocannabinoid uptake: comparison with effects on fatty acid amidohydrolase” (J Med Chem, 2003):

What was measured:
[1] = biological target: T1, Fatty-acid amide hydrolase 1 (Rattus norvegicus, UniProt P97612); experiment: Inhibition of fatty acid amide hydrolase (FAAH) was determined using rat brain homogenates as the enzyme source and [3H]anandamide as substrate; format: tissue-based
T1 sequence (P97612 whole entry): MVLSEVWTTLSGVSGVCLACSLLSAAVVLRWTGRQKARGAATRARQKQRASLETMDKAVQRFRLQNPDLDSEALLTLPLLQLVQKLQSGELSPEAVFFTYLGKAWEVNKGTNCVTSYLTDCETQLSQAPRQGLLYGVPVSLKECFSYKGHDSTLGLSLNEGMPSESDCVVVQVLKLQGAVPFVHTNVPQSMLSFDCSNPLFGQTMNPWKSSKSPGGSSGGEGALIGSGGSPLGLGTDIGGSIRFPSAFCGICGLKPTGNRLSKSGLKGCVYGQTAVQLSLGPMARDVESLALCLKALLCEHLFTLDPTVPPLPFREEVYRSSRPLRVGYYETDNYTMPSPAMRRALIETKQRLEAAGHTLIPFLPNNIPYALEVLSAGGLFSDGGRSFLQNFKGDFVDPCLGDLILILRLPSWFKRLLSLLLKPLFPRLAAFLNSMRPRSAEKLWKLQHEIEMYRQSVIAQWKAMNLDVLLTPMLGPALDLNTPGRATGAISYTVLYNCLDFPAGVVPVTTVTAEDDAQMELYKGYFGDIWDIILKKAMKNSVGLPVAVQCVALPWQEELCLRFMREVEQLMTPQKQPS
Summary of the method: (§1)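 Rat brain homogenate without cerebellum, in 10 mM Tris-HCl/1 mM EDTA pH 7.6, incubated 10 min at 37 °C with compound (ethanol carrier). Substrate: anandamide 2 µM final with trace [3H]anandamide labelled in the ethanolamine, plus BSA. Stopped on ice with chloroform/methanol; [3H]ethanolamine in the aqueous phase counted. Eight concentrations from 0.5 to 100 µM, at least three experiments.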

Cannabinoid receptor 1 = Cannabinoid receptor 1 (Rattus norvegicus, UniProt P20272); experiment: Binding affinity against G protein coupled Cannabinoid receptor 1 using [3H]WIN-55212-2 in rat cerebellum membranes; format: cell membranes, Membrane
Summary of the method: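 Rat cerebellum membranes washed in 50 mM Tris-HCl pH 7.4, resuspended at about 2 mg/mL protein. Incubated 90 min at 30 °C with 0.5 nM [3H]WIN55212-2 plus competitor in Tris/EDTA/MgCl2/5 mg/mL BSA buffer. Nonspecific binding defined with 10 µM SR141716A. Bound ligand separated by GF/C filtration and counted by scintillation. IC50 from curve fit, Ki by Cheng-Prusoff. Two to four experiments in triplicate.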

[2] = biological target: T1, Fatty-acid amide hydrolase 1; experiment: Maximum Inhibition of fatty acid amide hydrolase (FAAH) was determined using rat brain homogenates at concentrations ranging from 0.5 to 100 uM; summary of the method: as §1
Homo sapiens [3] = species on record: Homo sapiens; experiment: Maximum Inhibition of anandamide transport(ANT) was determined against human lymphoma U937 cell at a dose of 50 uM; format: functional, U-937
Summary of the method: (§2)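 U937 cells (10^6/mL, RPMI 1640) preincubated 10 min at 37 °C with inhibitor, highest concentration tested 50 µM. Then [3H]anandamide 0.45 nM plus cold anandamide (100 nM final) added for 7 min. Stopped by GF/C filtration and washed with Krebs-HEPES; radioactivity counted. Nonspecific uptake measured at 4 °C. IC50 by curve fit; maximum inhibition is the % inhibition at 50 µM.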

Cannabinoid receptor 2 = Cannabinoid receptor 2 (Homo sapiens, UniProt P34972); experiment: Binding affinity against G protein coupled human Cannabinoid receptor 2 using [3H]CP-55940 in HEK293 EBNA transfected cells; format: cell-based
Summary of the method: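 Incubated 90 min at 30 °C with 0.3 nM [3H]CP55940 plus competitor. Filtered and counted by scintillation. IC50 from curve fit, Ki by Cheng-Prusoff. Two to four experiments in triplicate.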

Homo sapiens [4] = species on record: Homo sapiens; experiment: Inhibition of [3H]anandamide transport(ANT) in human lymphoma U937 cell; format: functional; details: U-937; summary of the method: as §2
[5] = biological target: Transient receptor potential cation channel subfamily V member 1 (Rattus norvegicus, UniProt O35433); experiment: Binding affinity against vanilloid receptor 1 (VR1) using [3H]RTX in rat spinal cord membranes; format: cell membranes, Membrane
Summary of the method: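 Rat spinal cord membranes (about 1 mg/mL protein) in HEPES/sucrose buffer pH 7.4 with 0.25 mg/mL BSA. Incubated 60 min at 37 °C with 25 pM [3H]RTX plus competitor; nonspecific binding defined with 1 µM RTX. Stopped on ice, α1-acid glycoprotein added, membranes pelleted and counted. Ki by Cheng-Prusoff. Two to four experiments in triplicate.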

[6] = biological target: T2, Fatty-acid amide hydrolase 1 (Rattus norvegicus) (UniProt P97612); experiment: Inhibition of fatty acid amide hydrolase (FAAH) in rat brain homogenates; format: tissue-based; summary of the method: as §1
T2 sequence (whole entry): T1 sequence (P97612 whole entry)

[7] = biological target: T2, Fatty-acid amide hydrolase 1 (Rattus norvegicus); experiment: Maximum Inhibition of fatty acid amide hydrolase (FAAH) was determined using rat brain homogenates at 100 uM
Summary of the method: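 Rat brain (minus cerebellum) homogenate in 10 mM Tris-HCl, 1 mM EDTA, pH 7.6, incubated 10 min at 37 °C with test agent or ethanol carrier. Substrate: 2 µM final anandamide with trace [3H]anandamide (ethanolamine label), 1% fatty acid free BSA. Stopped on ice plus chloroform/methanol. Aqueous-phase [3H]ethanolamine counted by scintillation. Inhibition read at 100 µM where IC50 fit failed.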

Sequence of Cannabinoid receptor 2 (P34972 whole entry): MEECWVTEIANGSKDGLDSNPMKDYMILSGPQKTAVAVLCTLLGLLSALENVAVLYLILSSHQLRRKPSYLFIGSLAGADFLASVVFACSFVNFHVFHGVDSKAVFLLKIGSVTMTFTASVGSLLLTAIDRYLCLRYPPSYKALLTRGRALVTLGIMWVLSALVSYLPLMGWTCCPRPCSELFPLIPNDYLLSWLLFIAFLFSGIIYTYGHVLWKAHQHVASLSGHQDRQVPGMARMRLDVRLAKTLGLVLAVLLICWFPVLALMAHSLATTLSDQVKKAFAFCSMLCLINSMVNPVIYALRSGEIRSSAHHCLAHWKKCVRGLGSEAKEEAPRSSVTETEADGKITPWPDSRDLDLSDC
Sequence of Transient receptor potential cation channel subfamily V member 1 (O35433 whole entry): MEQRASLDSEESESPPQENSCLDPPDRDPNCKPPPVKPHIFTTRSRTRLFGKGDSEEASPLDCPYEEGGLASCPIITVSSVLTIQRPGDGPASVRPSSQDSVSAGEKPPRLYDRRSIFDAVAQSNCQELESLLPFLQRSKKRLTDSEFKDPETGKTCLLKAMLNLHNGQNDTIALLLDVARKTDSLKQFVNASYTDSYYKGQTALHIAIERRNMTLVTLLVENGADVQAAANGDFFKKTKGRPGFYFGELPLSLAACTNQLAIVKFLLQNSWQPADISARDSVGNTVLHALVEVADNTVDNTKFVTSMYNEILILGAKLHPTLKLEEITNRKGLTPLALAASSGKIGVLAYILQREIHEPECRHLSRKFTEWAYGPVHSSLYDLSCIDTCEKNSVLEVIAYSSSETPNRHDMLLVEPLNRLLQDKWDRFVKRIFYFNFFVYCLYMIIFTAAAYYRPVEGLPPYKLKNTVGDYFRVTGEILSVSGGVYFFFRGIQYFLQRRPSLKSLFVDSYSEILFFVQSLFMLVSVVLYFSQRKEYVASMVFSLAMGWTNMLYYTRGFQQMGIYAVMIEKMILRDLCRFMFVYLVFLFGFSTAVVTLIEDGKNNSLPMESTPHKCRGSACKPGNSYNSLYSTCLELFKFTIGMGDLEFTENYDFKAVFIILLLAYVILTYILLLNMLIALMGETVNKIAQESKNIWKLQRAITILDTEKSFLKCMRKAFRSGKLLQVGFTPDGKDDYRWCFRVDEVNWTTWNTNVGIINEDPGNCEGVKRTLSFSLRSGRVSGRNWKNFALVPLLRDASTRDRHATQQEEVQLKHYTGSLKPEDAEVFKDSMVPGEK
Sequence of Cannabinoid receptor 1 (P20272 whole entry): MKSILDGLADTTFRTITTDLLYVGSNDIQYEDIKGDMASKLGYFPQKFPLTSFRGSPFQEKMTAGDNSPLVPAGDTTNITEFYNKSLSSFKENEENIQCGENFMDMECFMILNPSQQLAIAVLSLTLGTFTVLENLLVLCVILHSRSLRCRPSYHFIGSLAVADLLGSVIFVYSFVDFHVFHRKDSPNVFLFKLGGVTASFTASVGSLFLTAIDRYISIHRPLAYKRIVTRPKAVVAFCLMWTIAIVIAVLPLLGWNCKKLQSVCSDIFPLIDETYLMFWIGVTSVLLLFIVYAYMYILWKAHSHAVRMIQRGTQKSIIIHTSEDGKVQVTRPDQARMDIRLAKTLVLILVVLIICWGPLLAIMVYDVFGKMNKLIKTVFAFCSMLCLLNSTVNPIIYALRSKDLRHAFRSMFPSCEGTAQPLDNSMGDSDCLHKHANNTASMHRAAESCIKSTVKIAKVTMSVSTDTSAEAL

Row | SMILES | IC50 [1] [µM] | Ki (Cannabinoid receptor 1) [µM] | IC50 [2] [µM] | Max inhibition (Homo sapiens [3]) [%] | Ki (Cannabinoid receptor 2) [µM] | IC50 (Homo sapiens [4]) [µM] | Ki [5] [µM] | Max inhibition [6] [%] | Max inhibition [7] [%]
1 | CCCCC/C=C\C/C=C\C/C=C\C/C=C\CCCC(=O)N(C)Cc1ccoc1 | > 120 | > 1 | 24 | >85 | > 1 | 111 | – | – | –
2 | CCCCC/C=C\C/C=C\C/C=C\C/C=C\CCCC(=O)N(Cc1cccs1)Cc1cccs1 | – | > 1 | – | >85 | > 1 | 16 | > 5 | – | –
3 | CCCCC/C=C\C/C=C\C/C=C\C/C=C\CCCC(=O)OCc1ccoc1 | 103 | > 5 | – | >85 | > 5 | – | – | 100 | –
4 | CCCCC/C=C\C/C=C\C/C=C\C/C=C\CCCC(=O)OCc1ccsc1 | 84 | > 5 | – | >85 | > 5 | – | – | 100 | –
5 | CCCCC/C=C\C/C=C\C/C=C\C/C=C\CCCC(=O)NCCc1ccco1 | > 120 | > 5 | – | >85 | > 1 | 12.8 | > 5 | – | 38
6 | CCCCC/C=C\C/C=C\C/C=C\C/C=C\CCCC(=O)SCc1ccco1 | > 120 | > 5 | – | >85 | > 5 | 9 | > 5 | 36 | –
7 | CCCCC/C=C\C/C=C\C/C=C\C/C=C\CCCC(=O)NCc1cccs1 | 112 | – | – | >85 | > 10 | – | – | 100 | –
8 | CCCCC/C=C\C/C=C\C/C=C\C/C=C\CCCC(=O)NCc1cccn1C | – | – | – | >85 | – | – | – | – | –
9 | CCCCC/C=C\C/C=C\C/C=C\C/C=C\CCCC(=O)NC(C)Cc1ccsc1 (centres undefined) | > 120 | > 1 | – | 78 | > 1 | 21 | < 5 | 37 | –
10 | CCCCC/C=C\C/C=C\C/C=C\C/C=C\CCCCNCc1ccoc1 | 29 | > 1 | – | >85 | > 1 | – | > 5 | 57 | –
11 | CCCCC/C=C\C/C=C\C/C=C\C/C=C\CCCC(=O)NCCc1ccoc1 | – | > 1 | – | >85 | 0.4 | 3.3 | > 5 | – | –
12 | CCCCC/C=C\C/C=C\C/C=C\C/C=C\CCCC(=O)NCc1ccoc1 | 30 | 4.7 | – | >85 | – | – | – | 100 | –
13 | CCCCC/C=C\C/C=C\C/C=C\C/C=C\CCCC(=O)NC(C)Cc1cccs1 (centres undefined) | 15 | > 1 | – | 66 | > 1 | 22 | < 5 | 36 | –
14 | CCCCC/C=C\C/C=C\C/C=C\C/C=C\CCCC(=O)OCCc1ccsc1 | 28 | > 1 | – | 75 | > 5 | 26 | > 5 | 100 | –
15 | CCCCC/C=C\C/C=C\C/C=C\C/C=C\CCCC(=O)NCCc1cccs1 | 102 | 3 | – | >85 | > 1 | 19 | > 5 | 100 | –
16 | CCCCC/C=C\C/C=C\C/C=C\C/C=C\CCCC(=O)NCC1CCCO1 (centres undefined) | 44 | > 5 | – | >85 | > 5 | – | – | 47 | –
17 | CCCCC/C=C\C/C=C\C/C=C\C/C=C\CCCC(=O)OCc1cccs1 | 12 | > 5 | – | – | > 5 | – | – | 80 | –
18 | CCCCC/C=C\C/C=C\C/C=C\C/C=C\CCCC(=O)OC(C)c1ccco1 (centres undefined) | > 120 | > 1 | – | 70 | > 1 | – | > 5 | – | 45
19 | CCCCC/C=C\C/C=C\C/C=C\C/C=C\CCCC(=O)NCc1ccco1 | 34 | > 5 | – | >85 | > 5 | – | – | 100 | –
20 | CCCCC/C=C\C/C=C\C/C=C\C/C=C\CCCC(=O)Nc1ccc(O)cc1 | 3.7 | – | – | >85 | – | – | – | 100 | –
21 | CCCCC/C=C\C/C=C\C/C=C\C/C=C\CCCC(=O)OCc1ccco1 | 53 | > 5 | – | >85 | > 5 | – | – | 100 | –
22 | CCCCC/C=C\C/C=C\C/C=C\C/C=C\CCCC(=O)NCc1ccsc1 | 12 | > 1 | – | >85 | > 1 | 5 | > 5 | 76 | –
23 | CCCCC/C=C\C/C=C\C/C=C\C/C=C\CCCC(=O)OCC1CCCO1 (centres undefined) | > 120 | > 5 | – | >85 | > 5 | – | – | 23 | –
24 | CCCCC/C=C\C/C=C\C/C=C\C/C=C\CCCC(=O)OCCc1cccs1 | 24 | > 1 | – | >85 | > 5 | 12 | > 5 | 68 | –
25 | CCCCC/C=C\C/C=C\C/C=C\C/C=C\CCCC(=O)O[C@@H](C)c1ccco1 | > 120 | > 1 | – | 55 | > 5 | – | > 5 | – | 24
26 | CCCCC/C=C\C/C=C\C/C=C\C/C=C\CCCC(=O)O[C@H](C)c1ccco1 | > 120 | > 1 | – | 37 | > 5 | – | > 5 | – | 19
27 | CCCCC/C=C\C/C=C\C/C=C\C/C=C\CCCC(=O)NC(C)c1ccco1 (centres undefined) | 36 | > 5 | – | >85 | > 5 | 21 | > 5 | 75 | –
28 | CCCCC/C=C\C/C=C\C/C=C\C/C=C\CCCC(=O)OCC1CCOC1 (centres undefined) | 113 | > 5 | – | >85 | > 10 | – | – | 100 | –
29 | CCCCC/C=C\C/C=C\C/C=C\C/C=C\CCCC(=O)NCCc1ccsc1 | – | > 1 | – | 60 | > 1 | 1.3 | < 5 | – | –
